Laboratory results as given in ChEMBL document CHEMBL1133502, “Thio- and oxoflavopiridols, cyclin-dependent kinase 1-selective inhibitors: synthesis and biological effects” (J Med Chem, 2000).

Assays:
Protein kinase C (PKC) = test: Inhibition of rat brain PKC kinase
Method in brief: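 Commercial PKC assay system run at 20 μM ATP. Read-out by spotting onto p81 phosphocellulose.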

[1] = Inhibition of PKA kinase; design: species or system Bos taurus
Method in brief: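 Bovine heart PKA (2 units) with 500 ng GST-TK fusion substrate and 25 μM [32P]ATP, in 50 mM Tris pH 7.5, 10 mM MgCl2. Incubated 1 h at 30 °C. Read-out by TCA precipitation.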

[2] = Inhibition of Mitogen-activated protein kinase; design: species or system Xenopus laevis
[3] = target: Epidermal growth factor receptor (Homo sapiens, UniProt P00533); test: Inhibition of Epidermal growth factor receptor
[4] = target: Cyclin-dependent kinase 4/cyclin D1 (Homo sapiens, UniProt P11802); test: Inhibition of Cyclin-dependent kinase 4-cyclin D1; type: protein-complex assay
[5] = target: Cyclin-dependent kinase 2/cyclin E (Homo sapiens, UniProt P24941); test: Inhibition of Cyclin-dependent kinase 2-cyclin E; type: protein-complex assay
[6] = target: Cyclin-dependent kinase 1/cyclin B1 (Homo sapiens, UniProt P06493); type: protein-complex assay
PC-3 = test: cells; details: Homo sapiens
[7] = target: Cyclin-dependent kinase 2/cyclin A (Homo sapiens, UniProt P24941); test: Inhibition of Cyclin-dependent kinase 2-cyclin A; type: protein-complex assay
HCT-116 = test: cells; details: Homo sapiens
A2780 = test: cells; details: Homo sapiens
MIA PaCa-2 = test: cells; details: Homo sapiens
[8] = Inhibition of Cyclin-dependent kinase 1-cyclin A; design: species or system Homo sapiens

Chain of Cyclin-dependent kinase 4/cyclin D1 (P11802 whole entry): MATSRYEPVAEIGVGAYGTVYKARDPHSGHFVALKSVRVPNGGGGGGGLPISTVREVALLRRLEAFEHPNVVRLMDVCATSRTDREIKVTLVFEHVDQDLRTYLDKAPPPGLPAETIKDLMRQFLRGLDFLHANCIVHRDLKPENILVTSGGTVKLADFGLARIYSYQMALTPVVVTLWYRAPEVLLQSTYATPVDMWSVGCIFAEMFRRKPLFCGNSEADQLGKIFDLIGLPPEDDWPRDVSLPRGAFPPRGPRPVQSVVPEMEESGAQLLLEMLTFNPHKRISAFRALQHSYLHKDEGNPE
Chain of Cyclin-dependent kinase 4/cyclin D1 (P24385 whole entry, further chain): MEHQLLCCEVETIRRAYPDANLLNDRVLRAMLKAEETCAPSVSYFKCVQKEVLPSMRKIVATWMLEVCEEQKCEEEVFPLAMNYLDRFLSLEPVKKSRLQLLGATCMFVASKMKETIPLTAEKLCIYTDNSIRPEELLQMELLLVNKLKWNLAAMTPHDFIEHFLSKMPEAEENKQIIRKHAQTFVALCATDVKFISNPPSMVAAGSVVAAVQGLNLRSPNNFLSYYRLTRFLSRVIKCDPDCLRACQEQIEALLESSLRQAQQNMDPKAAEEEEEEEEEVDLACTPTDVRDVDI
Chain of Cyclin-dependent kinase 1/cyclin B1 (P06493 whole entry): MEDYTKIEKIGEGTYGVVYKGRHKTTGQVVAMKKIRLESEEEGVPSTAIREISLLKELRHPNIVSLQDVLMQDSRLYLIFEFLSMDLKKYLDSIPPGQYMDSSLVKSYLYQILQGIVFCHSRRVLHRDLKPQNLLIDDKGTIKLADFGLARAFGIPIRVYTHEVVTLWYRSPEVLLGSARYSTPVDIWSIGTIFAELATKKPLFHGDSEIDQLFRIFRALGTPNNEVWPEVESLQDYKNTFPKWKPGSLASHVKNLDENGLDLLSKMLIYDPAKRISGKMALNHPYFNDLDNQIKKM
Chain of Cyclin-dependent kinase 1/cyclin B1 (P14635 whole entry, further chain): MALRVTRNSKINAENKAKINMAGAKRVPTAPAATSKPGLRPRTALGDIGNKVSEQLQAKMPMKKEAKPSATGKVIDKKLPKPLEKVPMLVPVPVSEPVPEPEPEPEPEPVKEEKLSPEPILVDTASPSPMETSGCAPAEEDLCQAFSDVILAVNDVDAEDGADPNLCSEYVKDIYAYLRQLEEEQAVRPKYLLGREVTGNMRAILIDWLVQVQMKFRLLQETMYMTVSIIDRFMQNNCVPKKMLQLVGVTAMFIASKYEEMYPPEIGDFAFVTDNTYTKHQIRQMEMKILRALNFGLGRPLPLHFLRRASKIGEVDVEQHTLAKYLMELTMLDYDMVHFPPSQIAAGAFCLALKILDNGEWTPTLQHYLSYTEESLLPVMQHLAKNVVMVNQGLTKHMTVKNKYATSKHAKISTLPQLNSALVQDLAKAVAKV
Chain of Epidermal growth factor receptor (P00533 whole entry): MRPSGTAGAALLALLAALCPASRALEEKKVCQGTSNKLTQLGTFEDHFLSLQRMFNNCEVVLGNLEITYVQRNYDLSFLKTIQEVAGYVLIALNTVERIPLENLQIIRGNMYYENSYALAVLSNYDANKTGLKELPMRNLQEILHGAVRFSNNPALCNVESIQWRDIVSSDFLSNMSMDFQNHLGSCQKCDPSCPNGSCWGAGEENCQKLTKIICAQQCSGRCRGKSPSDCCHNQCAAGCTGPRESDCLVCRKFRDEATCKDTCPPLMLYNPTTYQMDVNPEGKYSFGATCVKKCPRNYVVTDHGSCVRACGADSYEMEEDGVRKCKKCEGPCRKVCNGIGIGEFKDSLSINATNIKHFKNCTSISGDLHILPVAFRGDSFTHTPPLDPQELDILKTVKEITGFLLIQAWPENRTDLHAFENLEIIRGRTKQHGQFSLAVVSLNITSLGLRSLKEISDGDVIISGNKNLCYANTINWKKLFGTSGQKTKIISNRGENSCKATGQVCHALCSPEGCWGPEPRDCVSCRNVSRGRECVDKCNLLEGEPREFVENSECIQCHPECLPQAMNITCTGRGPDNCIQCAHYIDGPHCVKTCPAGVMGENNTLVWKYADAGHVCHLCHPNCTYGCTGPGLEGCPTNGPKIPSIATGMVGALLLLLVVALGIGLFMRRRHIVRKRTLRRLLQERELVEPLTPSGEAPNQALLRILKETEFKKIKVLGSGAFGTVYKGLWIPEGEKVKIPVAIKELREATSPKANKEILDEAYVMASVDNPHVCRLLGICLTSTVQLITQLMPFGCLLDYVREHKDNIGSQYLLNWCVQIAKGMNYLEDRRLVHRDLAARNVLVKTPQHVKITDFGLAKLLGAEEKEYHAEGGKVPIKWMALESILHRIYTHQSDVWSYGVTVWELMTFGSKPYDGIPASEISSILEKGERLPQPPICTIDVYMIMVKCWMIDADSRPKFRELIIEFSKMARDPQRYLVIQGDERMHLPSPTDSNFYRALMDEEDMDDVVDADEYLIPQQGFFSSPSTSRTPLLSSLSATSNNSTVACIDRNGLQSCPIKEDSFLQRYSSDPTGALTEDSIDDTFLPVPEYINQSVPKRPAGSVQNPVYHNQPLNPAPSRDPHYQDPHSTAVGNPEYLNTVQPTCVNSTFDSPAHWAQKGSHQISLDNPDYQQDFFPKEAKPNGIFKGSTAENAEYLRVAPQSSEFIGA

SMILES	IC50 (Protein kinase C (PKC)) [µM]	IC50 [1] [µM]	IC50 [2] [µM]	IC50 [4] [µM]	IC50 [5] [µM]	IC50 [6] [µM]	other results
CN1CCC(c2c(O)cc(O)c3c(=O)cc(SC(C)(C)C)oc23)C(O)C1 (racemic)				2.07	1.07	0.08	
CN1CCC(c2c(O)cc(O)c3c(O)c/c(=N\c4ccccc4)oc23)C(O)C1 (racemic)				> 25	> 25	16.3	
CN1CCC(c2c(O)cc(O)c3c(=O)cc(N4CCCCC4)oc23)C(O)C1 (racemic)				3.7	9.69	2.5	
CN1CC[C@H](c2c(O)cc(O)c3c(=O)cc(Sc4ccccc4Cl)oc23)[C@H](O)C1 (stereo in doubt; 16)	16.1	> 50	> 25	16.2	2.1	0.11	IC50 (PC-3): 0.02 µM; IC50 [7]: 1.5 µM; IC50 (HCT-116): 0.21 µM; IC50 [3]: > 50 µM; IC50 (A2780): 0.87 µM; IC50 (MIA PaCa-2): 0.03 µM; IC50 [8]: 0.16 µM
CN1CC[C@H](c2c(O)cc(O)c3c(=O)cc(Sc4ccccc4Cl)oc23)[C@H](O)C1 (stereo in doubt; 21)				> 25	4.4	6.1	
CN1CC[C@H](c2c(O)cc(O)c3c(=O)cc(-c4ccccc4Cl)oc23)[C@H](O)C1 [ALVOCIDIB]	14	> 50	19				IC50 [8]: 0.05 µM
COC(=O)[C@@]1(Cc2ccc(O)c(CC=C(C)C)c2)OC(=O)C(O)=C1c1ccc(O)cc1 [BUTYROLACTONE I]	160	260	94	1000			IC50 [3]: 590 µM
Cn1cnc2c(NCc3ccccc3)nc(NCCO)nc21 [OLOMOUCINE]	1000	2000	30				

Now from value to molecule, other results behind:

IC50 (Protein kinase C (PKC)) [µM]	IC50 [1] [µM]	IC50 [2] [µM]	IC50 [4] [µM]	IC50 [5] [µM]	IC50 [6] [µM]	SMILES	other results
> 50	> 50	> 25				CN1CC[C@H](c2c(O)cc(O)c3c(=O)cc(Oc4ccccc4Cl)oc23)[C@H](O)C1	IC50 [3]: > 50 µM
			4.1	6.59	0.44	CN1CCC(c2c(O)cc(O)c3c(=O)cc(Sc4ccccc4)oc23)C(O)C1 (racemic)	
			82.5	40.4	6.4	Cc1cc(C)nc(Sc2cc(=O)c3c(O)cc(O)c(C4CCN(C)CC4O)c3o2)n1 (racemic)	
			2.06	3.93	0.46	CCSc1cc(=O)c2c(O)cc(O)c(C3CCN(C)CC3O)c2o1 (racemic)	
